The text below walks through data of ChEMBL document CHEMBL3611973, “Synthesis and biological evaluation of a novel betulinic acid derivative as an inducer of apoptosis in human colon carcinoma cells (HT-29)” (Eur J Med Chem, 2015).

One may read the IC50 as the point on the concentration scale where inhibition reaches its midpoint.

For one test, the system named is MCF7. Kind of test: Cytotoxic activity against human MCF7 cells assessed as cell growth inhibition after 48 hrs by MTT assay. It is filed as functional, cell-based. Particulars: MCF7, 48 h. The essentials: (§1)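 Log-phase cells (1.25-2.5×10^4/100 µl; RPMI 1640, HepG2 in high-glucose DMEM, 10% FBS) given compound in DMSO (final <0.1%), 0-50 µM, 48 h, 37 °C, 5% CO2. MTT 4 h, DMSO solubilization, OD 540 nm minus background; viability relative to untreated; IC50 by graphical extrapolation, ≥3 experiments in duplicate.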
For orientation: Tetrazolium assays rely on reduction of a dye to a coloured formazan, in cell work by metabolically active cells.

For another test, the system named is HT-29. In words: Cytotoxic activity against human HT-29 cells assessed as cell growth inhibition after 48 hrs by MTT assay. It is filed as functional, cell-based. The settings on record: HT-29, 48 h. In short, it runs like this: as §1
Another test relates to U-937. In words: Cytotoxic activity against human U937 cells assessed as cell growth inhibition after 48 hrs by MTT assay. Particulars: U-937, 48 h. It is filed as functional, cell-based. In short, it runs like this: as §1
The subject of another test is HepG2. Kind of test: Cytotoxic activity against human HepG2 cells assessed as cell growth inhibition after 48 hrs by MTT assay. It is filed as functional, cell-based. The settings on record: HepG2, 48 h. The essentials: as §1
For another test, the system named is Jurkat. Kind of test: Cytotoxic activity against human Jurkat cells assessed as cell growth inhibition after 48 hrs by MTT assay. It is filed as functional, cell-based. The essentials: as §1
Another test has as its system PBMC. In words: Cytotoxic activity against human PBMC cells assessed as cell growth inhibition after 48 hrs by MTT assay. It is filed as cell-based. The essentials:
as §1

For `C=C(C)[C@@H]1CC[C@]2(C(=O)O)CC[C@]3(C)[C@H](CC[C@@H]4[C@@]5(C)CC[C@H](OC(=O)Cn6cc(CO[C@@H]7[C@H]8OC(C)(C)O[C@H]8O[C@@H]7[C@H]7COC(C)(C)O7)nn6)C(C)(C)[C@@H]5CC[C@]43C)[C@@H]12`, the IC50 in the test with MCF7, with HT-29, with U-937, in the test on HepG2 and in the test on Jurkat was greater than 50 µM throughout.
For `C=C(C)[C@@H]1CC[C@]2(C(=O)O)CC[C@]3(C)[C@H](CC[C@@H]4[C@@]5(C)CC[C@H](OC(=O)Cn6ccnn6)C(C)(C)[C@@H]5CC[C@]43C)[C@@H]12`, the IC50 with MCF7, in the test on HT-29, in the test with U-937, in the test on HepG2, in the test on PBMC and with Jurkat was greater than 50 µM throughout.
With `C=C(C)[C@@H]1CC[C@]2(C(=O)O)CC[C@]3(C)[C@H](CC[C@@H]4[C@@]5(C)CC[C@H](OC(=O)Cn6cc(CO[C@@H]7[C@H]8OC(C)(C)O[C@H]8O[C@@H]7[C@H](O)CO)nn6)C(C)(C)[C@@H]5CC[C@]43C)[C@@H]12`, the IC50 with MCF7, with HT-29, in the test on U-937, in the test with HepG2 and in the test on Jurkat was greater than 50 µM throughout.
Take `C=C(C)[C@@H]1CC[C@]2(C(=O)O)CC[C@]3(C)[C@H](CC[C@@H]4[C@@]5(C)CC[C@H](OC(=O)Cn6cc(-c7c[nH]c(=O)[nH]c7=O)nn6)C(C)(C)[C@@H]5CC[C@]43C)[C@@H]12`: the IC50 in the test with MCF7, in the test on HT-29, in the test with U-937, in the test on HepG2 and in the test with Jurkat was greater than 50 µM each time.
For `C=C(C)[C@@H]1CC[C@]2(C(=O)O)CC[C@]3(C)[C@H](CC[C@@H]4[C@@]5(C)CC[C@H](OC(=O)Cn6cc(-c7cnc(OC)nc7OC)nn6)C(C)(C)[C@@H]5CC[C@]43C)[C@@H]12`, the IC50 is 44.7 µM with MCF7; 39.8 µM in the test on HT-29; 41.9 µM in the test with U-937; greater than 50 µM in the test with HepG2; greater than 50 µM with PBMC; greater than 50 µM in the test with Jurkat.
Regarding `C=C(C)[C@@H]1CC[C@]2(C(=O)O)CC[C@]3(C)[C@H](CC[C@@H]4[C@@]5(C)CC[C@H](OC(=O)Cn6cc(-c7ccccc7)nn6)C(C)(C)[C@@H]5CC[C@]43C)[C@@H]12`, the half-maximal inhibitory concentration (IC50) in the test on MCF7, in the test on HT-29, in the test with U-937, in the test with HepG2, with PBMC and in the test on Jurkat was greater than 50 µM throughout.
Take `C=C(C)[C@@H]1CC[C@]2(C(=O)O)CC[C@]3(C)[C@H](CC[C@@H]4[C@@]5(C)CC[C@H](OC(=O)Cn6cc(-c7ccc(C(=O)OCC)cc7)nn6)C(C)(C)[C@@H]5CC[C@]43C)[C@@H]12`: the concentration for half-maximal inhibition (IC50) is greater than 50 µM in the test on MCF7; greater than 50 µM in the test with HT-29; 40.1 µM in the test with U-937; greater than 50 µM in the test with HepG2; greater than 50 µM in the test with Jurkat.
With `C=C(C)[C@@H]1CC[C@]2(C(=O)O)CC[C@]3(C)[C@H](CC[C@@H]4[C@@]5(C)CC[C@H](OC(=O)Cn6cc(-c7ccc(C(=O)OC)cc7)nn6)C(C)(C)[C@@H]5CC[C@]43C)[C@@H]12`, the half-inhibitory concentration (IC50) in the test on MCF7, in the test on HT-29, with U-937, in the test with HepG2 and in the test on Jurkat was greater than 50 µM in each case.
Take `C=C(C)[C@@H]1CC[C@]2(C(=O)O)CC[C@]3(C)[C@H](CC[C@@H]4[C@@]5(C)CC[C@H](OC(=O)Cn6cc(-c7ccc([N+](=O)[O-])cc7)nn6)C(C)(C)[C@@H]5CC[C@]43C)[C@@H]12`: the IC50 in the test on MCF7 is 45.7 µM; with HT-29 it was greater than 50 µM; with U-937, greater than 50 µM; in the test on HepG2, 42.7 µM; in the test on PBMC it was greater than 50 µM; with Jurkat it was 44.8 µM.
On to `C=C(C)[C@@H]1CC[C@]2(C(=O)O)CC[C@]3(C)[C@H](CC[C@@H]4[C@@]5(C)CC[C@H](OC(=O)Cn6cc(-c7ccc8[nH]ccc8c7)nn6)C(C)(C)[C@@H]5CC[C@]43C)[C@@H]12`, for which the IC50 in the test on MCF7, in the test on HT-29, in the test on U-937, in the test on HepG2 and with Jurkat was greater than 50 µM throughout.
Take `C=C(C)[C@@H]1CC[C@]2(C(=O)O)CC[C@]3(C)[C@H](CC[C@@H]4[C@@]5(C)CC[C@H](OC(=O)Cn6cc(CCCC)nn6)C(C)(C)[C@@H]5CC[C@]43C)[C@@H]12`: the IC50 in the test with MCF7 was greater than 50 µM; in the test with HT-29 it was greater than 50 µM; in the test with U-937 it was greater than 50 µM; in the test on HepG2, 49.8 µM; in the test with Jurkat, greater than 50 µM.
